Results on 22 molecules are retold here after ChEMBL document CHEMBL1134055, “The synthesis of amino-acid functionalized beta-carbolines as topoisomerase II inhibitors” (2001).

Test [1] has as its system NCI-H520. The experiment in a line: In vitro cell growth inhibition of H520 cell line determined using Non-Radioactive Cell Proliferation Assay at a dose of 100 uM. It counts as functional, Homo sapiens. In short, it runs like this: (§1)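 Tetrazolium-type colorimetric proliferation assay (CellTiter 96 AQueous, non-radioactive); cells treated at 10, 50 and 100 µM; read as percent cell survival. All points in quadruplicate. Vehicle control DMSO (0.20%); m-AMSA (20, 40 µM) as reference control.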

Test [2] deals with PC-3. The experiment in a line: In vitro cell growth inhibition of PC3 cell line determined using non-radioactive cell proliferation assay at a dose of 100 uM. The format is functional, Homo sapiens. In a few lines: as §1
In test [3] the test system is NCI-H520. The experiment in a line: In vitro cell growth inhibition of H520 cell line determined using non-radioactive cell proliferation assay at a dose of 10 uM. It counts as functional, Homo sapiens. In a few lines: as §1
Test [4] has as its system PC-3. The experiment in a line: In vitro cell growth inhibition of PC3 cell line determined using Non-Radioactive Cell Proliferation Assay at a dose of 50 uM. It counts as functional, Homo sapiens. In a few lines:
as §1

Test [5] deals with NCI-H520. The experiment in a line: In vitro cell growth inhibition of H520 cell line determined using non-radioactive cell proliferation assay at a dose of 50 uM. The format is functional, Homo sapiens. In a few lines: as §1
In test [6] the test system is PC-3. The test can be described thus: In vitro cell growth inhibition of PC3 cell line determined using non-radioactive cell proliferation assay at a dose of 10 uM. The format is functional, Homo sapiens. In a few lines: as §1
A short description of test [7]: Inhibition of topo II-mediated DNA relaxation measured by topo II-mediated DNA relaxation assay; ++ indicates drug interaction with topo II. It counts as functional. In short, it runs like this: (§2)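 Relaxation of supercoiled plasmid pUC18 DNA (E. coli) by topo II (2.0 units per reaction) in Tris-Cl pH 8.0 buffer with KCl, MgCl2, ATP, DTT and BSA; 1 µL of 1 mM drug in 10% DMSO per 10 µL reaction, enzyme added last; 37 °C for 30-45 min. Stopped with sarkosyl buffer, chloroform/isoamyl alcohol extraction, 1% agarose gel, ethidium stain. Densitometric qualitative scoring; gels in triplicate.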

In test [8] the test system is NCI-H520. The experiment in a line: In vitro cell growth inhibition of H520 cell line determined using non-radioactive cell proliferation assay at a dose of 100 uM. It counts as functional, Homo sapiens. In a few lines: as §1
A short description of test [9]: Inhibition of topo II-mediated DNA relaxation measured by topo II-mediated DNA relaxation assay; +++ indicates drug interaction with topo II. It counts as functional. In short, it runs like this:
as §2

A short description of test [10]: Inhibition of topo II-mediated DNA relaxation measured by topo II-mediated DNA relaxation assay; ++++ indicates drug interaction with topo II. It counts as functional. In short, it runs like this:
as §2

The structures appear in SMILES notation. A value given as a limit tells only on which side of the number the result lay.

As to `COC(=O)[C@@H](CCSC)NC(=O)[C@@H]1Cc2c([nH]c3ccccc23)[C@@H](c2cc(OC)c(O)c(OC)c2)N1`, the Cell survival in the test on NCI-H520 [1] is reported as 89.6%; with PC-3 [2], greater than 100%; with NCI-H520 [3], greater than 100%; with PC-3 [4], greater than 100%; in the test with NCI-H520 [5], greater than 100%; with PC-3 [6], greater than 100%.

For the molecule `COC(=O)[C@@H](C)NC(=O)[C@@H]1Cc2c([nH]c3ccccc23)[C@@H](c2cc(OC)c(O)c(OC)c2)N1`, the Cell survival in the test on NCI-H520 [1] is on record as greater than 100%; with PC-3 [2], greater than 100%; with NCI-H520 [3], greater than 100%; in the test on PC-3 [4], greater than 100%; in the test on NCI-H520 [5] it was greater than 100%; in the test with PC-3 [6] it was 96.9%. Besides, the DNA relaxation result in test [7] was “drug interaction with topo II”.

Regarding `COc1cc([C@@H]2c3[nH]c4ccccc4c3C[C@H]3C(=O)N4CCC[C@H]4C(=O)N23)cc(OC)c1O`, the Cell survival in the test on PC-3 [2], in the test on NCI-H520 [3], with PC-3 [4], with NCI-H520 [5], in the test on PC-3 [6] and with NCI-H520 [8] was greater than 100% throughout.

For the molecule `COC(=O)[C@@H](Cc1c[nH]c2ccccc12)NC(=O)[C@@H]1Cc2c([nH]c3ccccc23)[C@@H](c2cc(OC)c(O)c(OC)c2)N1`, the Cell survival in the test on NCI-H520 [1] is given as 7.2%; with PC-3 [2], 62.4%; in the test with NCI-H520 [3], greater than 100%; with PC-3 [4], 84.9%; in the test with NCI-H520 [5] it was 35.2%; in the test on PC-3 [6], greater than 100%. The DNA relaxation result in test [9] is on record as “drug interaction with topo II”.

For the molecule `COC(=O)[C@@H](Cc1ccc(O)cc1)NC(=O)[C@@H]1Cc2c([nH]c3ccccc23)[C@@H](c2cc(OC)c(O)c(OC)c2)N1`, the Cell survival in the test with NCI-H520 [1] is reported as 83.2%; in the test on PC-3 [2], 89.8%; in the test with NCI-H520 [3] it was greater than 100%; with PC-3 [4], greater than 100%; in the test on NCI-H520 [5], 79%; in the test on PC-3 [6] it was 88.5%.

For the molecule `COC(=O)CNC(=O)[C@@H]1Cc2c([nH]c3ccccc23)[C@@H](c2cc(OC)c(O)c(OC)c2)N1`, the Cell survival is given as greater than 100% in the test on NCI-H520 [1]; 88.8% in the test with PC-3 [2]; greater than 100% with NCI-H520 [3]; greater than 100% with PC-3 [4]; greater than 100% in the test with NCI-H520 [5]; 99.7% in the test with PC-3 [6].

Take `COC(=O)[C@H](CC(C)C)NC(=O)[C@@H]1Cc2c([nH]c3ccccc23)[C@@H](c2cc(OC)c(O)c(OC)c2)N1`: the Cell survival is listed as 83.2% in the test with NCI-H520 [1]; 87.6% in the test on PC-3 [2]; 84% with NCI-H520 [3]; 98.7% in the test with PC-3 [4]; 89.2% in the test with NCI-H520 [5]; greater than 100% with PC-3 [6].

As for `COC(=O)[C@H](CCSC)NC(=O)[C@@H]1Cc2c([nH]c3ccccc23)[C@@H](c2cc(OC)c(O)c(OC)c2)N1`, the Cell survival in the test on NCI-H520 [1] is 79.9%; with PC-3 [2] it was 76.8%; in the test on NCI-H520 [3] it was 99.2%; in the test on PC-3 [4], 88.2%; with NCI-H520 [5], 91.2%; in the test with PC-3 [6], 96.7%.

For the molecule `COC(=O)[C@@H](NC(=O)[C@@H]1Cc2c([nH]c3ccccc23)[C@@H](c2cc(OC)c(O)c(OC)c2)N1)c1ccccc1`, the Cell survival is 86.8% in the test on NCI-H520 [1]; 64.5% in the test with PC-3 [2]; 82.7% in the test with NCI-H520 [3]; greater than 100% in the test on PC-3 [4]; 89.9% with NCI-H520 [5]; 88.5% in the test with PC-3 [6]. Also, the DNA relaxation result in [10] is recorded as “drug interaction with topo II”.

As to `COC(=O)[C@@H](CC(C)C)NC(=O)[C@@H]1Cc2c([nH]c3ccccc23)[C@@H](c2cc(OC)c(O)c(OC)c2)N1`, the Cell survival with NCI-H520 [1] is given as 80.6%; in the test with PC-3 [2], 99.4%; in the test with NCI-H520 [3] it was 85.2%; in the test on PC-3 [4] it was greater than 100%; in the test with NCI-H520 [5], 84.3%; with PC-3 [6] it was greater than 100%. Moreover, the DNA relaxation result in test [7] was “drug interaction with topo II”.

As to `COc1cc([C@@H]2c3[nH]c4ccccc4c3C[C@H]3C(=O)NCC(=O)N23)cc(OC)c1O`, the Cell survival in the test with NCI-H520 [1] is 51.9%; in the test on PC-3 [2] it was 86.6%; in the test on NCI-H520 [3], 91.6%; with PC-3 [4] it was greater than 100%; in the test on NCI-H520 [5], 69.2%; with PC-3 [6], greater than 100%.

In the case of `COC(=O)[C@H](NC(=O)[C@@H]1Cc2c([nH]c3ccccc23)[C@@H](c2cc(OC)c(O)c(OC)c2)N1)C(C)C`, the Cell survival is recorded as 98.3% in the test with NCI-H520 [1]; greater than 100% in the test with PC-3 [2]; 90% in the test on NCI-H520 [3]; greater than 100% with PC-3 [4]; greater than 100% with NCI-H520 [5]; greater than 100% in the test with PC-3 [6].

As for `COC(=O)[C@@H](NC(=O)[C@@H]1Cc2c([nH]c3ccccc23)[C@@H](c2cc(OC)c(O)c(OC)c2)N1)C(C)C`, the Cell survival is given as 93.6% in the test on NCI-H520 [1]; 95.3% in the test on PC-3 [2]; 87.6% in the test with NCI-H520 [3]; 93.1% with PC-3 [4]; 85.4% in the test with NCI-H520 [5]; 91.9% with PC-3 [6].

For `COC(=O)[C@H](CCCCN)NC(=O)[C@@H]1Cc2c([nH]c3ccccc23)[C@@H](c2cc(OC)c(O)c(OC)c2)N1`, the Cell survival in the test with NCI-H520 [1] is reported as greater than 100%; with PC-3 [2], 90.6%; in the test with NCI-H520 [3], 99.3%; with PC-3 [4] it was 91.2%; with NCI-H520 [5], greater than 100%; in the test with PC-3 [6] it was 95.2%.

With `COC(=O)[C@H](Cc1c[nH]c2ccccc12)NC(=O)[C@@H]1Cc2c([nH]c3ccccc23)[C@@H](c2cc(OC)c(O)c(OC)c2)N1`, the Cell survival with NCI-H520 [1] was 2.8%; with PC-3 [2], 6.7%; in the test with NCI-H520 [3] it was 67.9%; with PC-3 [4] it was 77%; in the test with NCI-H520 [5], 61.1%; in the test with PC-3 [6], 95.7%.

Regarding `COc1cc([C@@H]2c3[nH]c4ccccc4c3C[C@H]3C(=O)N[C@H](C)C(=O)N23)cc(OC)c1O`, the Cell survival in the test with NCI-H520 [1] turned out to be 91.5%; with PC-3 [2] it was 95.3%; with NCI-H520 [3], 93.8%; in the test on PC-3 [4], 99.5%; in the test on NCI-H520 [5] it was 99.7%; in the test with PC-3 [6] it was 82.6%.

In the case of `COC(=O)[C@H](NC(=O)[C@@H]1Cc2c([nH]c3ccccc23)[C@@H](c2cc(OC)c(O)c(OC)c2)N1)c1ccccc1`, the Cell survival with NCI-H520 [1] is on record as 99.2%; in the test with PC-3 [2], greater than 100%; in the test on NCI-H520 [3] it was greater than 100%; in the test with PC-3 [4] it was greater than 100%; with NCI-H520 [5], greater than 100%; in the test with PC-3 [6] it was greater than 100%. Besides, in test [9], the DNA relaxation result is on record as “drug interaction with topo II”.

Turning to `COC(=O)[C@@H](Cc1ccccc1)NC(=O)[C@@H]1Cc2c([nH]c3ccccc23)[C@@H](c2cc(OC)c(O)c(OC)c2)N1`, the Cell survival in the test with NCI-H520 [1] is given as 6.7%; in the test on PC-3 [2] it was 63.6%; in the test on NCI-H520 [3], 77.6%; with PC-3 [4], greater than 100%; in the test on NCI-H520 [5], 33%; with PC-3 [6], greater than 100%.

As for `COC(=O)[C@H](Cc1ccc(O)cc1)NC(=O)[C@@H]1Cc2c([nH]c3ccccc23)[C@@H](c2cc(OC)c(O)c(OC)c2)N1`, the Cell survival in the test on NCI-H520 [1] is given as 98.6%; with PC-3 [2], 94.9%; in the test on NCI-H520 [3], greater than 100%; with PC-3 [4], 96.4%; in the test on NCI-H520 [5] it was greater than 100%; in the test on PC-3 [6] it was greater than 100%.

For `COC(=O)[C@H](C)NC(=O)[C@@H]1Cc2c([nH]c3ccccc23)[C@@H](c2cc(OC)c(O)c(OC)c2)N1`, the Cell survival with NCI-H520 [1] is on record as greater than 100%; in the test with PC-3 [2], 95.8%; in the test with NCI-H520 [3] it was greater than 100%; with PC-3 [4], 96.6%; with NCI-H520 [5] it was greater than 100%; with PC-3 [6], greater than 100%.

Regarding `COC(=O)[C@@H](CCCCN)NC(=O)[C@@H]1Cc2c([nH]c3ccccc23)[C@@H](c2cc(OC)c(O)c(OC)c2)N1`, the Cell survival is 87.7% with NCI-H520 [1]; greater than 100% with PC-3 [2]; 78.3% in the test with NCI-H520 [3]; greater than 100% in the test on PC-3 [4]; 76.9% in the test on NCI-H520 [5]; greater than 100% in the test on PC-3 [6]. In addition, the DNA relaxation result in [7] was “drug interaction with topo II”.

With `COC(=O)[C@H](CO)NC(=O)[C@@H]1Cc2c([nH]c3ccccc23)[C@@H](c2cc(OC)c(O)c(OC)c2)N1`, the Cell survival was 79.6% in the test with NCI-H520 [1]; greater than 100% with PC-3 [2]; 87% in the test on NCI-H520 [3]; 98.5% in the test with PC-3 [4]; 90% in the test on NCI-H520 [5]; 99.7% in the test with PC-3 [6].
